ChEMBL document CHEMBL1123760, “Synthesis and oral antifungal activity of novel azolylpropanolones and related compounds” (1987)
In brackets after ≈: the same amount, converted by molar mass.

Columns and labels:
Assay type in all cases: functional
Mus musculus [1] = assay: In vivo activity against subacute systemic murine candidiasis in mice at a daose of 12.5-100 mg/kg dosage range. Value was determined at day 15 after infection; conditions: 360 h
Mus musculus [2] = assay: Ratio of in vivo number of survivors / total infected; design: reference not given here
Cavia porcellus = assay: Number of skin sections yielding negative culture / total (48) (percentage) in guinea pig dermatophytosis at dose of 40 mg/kg […]. (Value is from Six skin sections cut out from each treated site)
Outline: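 Guinea pigs infected with Trichophyton asteroides, four animals each with two lesion sites. Oral 40 mg/kg once daily for 10 days (day 3 to day 12). Read-out is the rate of negative cultures from infected skin sections.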

Trichophyton benhamiae = assay: In vitro antifungal activity against Trichophyton asteroides
Outline: (§1)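 Broth microdilution MIC in Sabouraud's glucose broth; final inocula 1 × 10^5 cells/mL (yeast) or 1 × 10^5 conidia/mL (mold and dermatophyte).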

Candida albicans [3] = assay: Minimum effective concentration for inhibition of pseudomycelium formation in Candida albicans; conditions: for minimal effective concentration: Candida albicans, read-out: MEC
Outline: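 C. albicans KE-2 (clinical isolate) at a final 1 × 10^6 yeast cells/mL in EMEM with 20% calf serum; compounds diluted by the same microtiter system as for MICs. After incubation, wells were Giemsa-stained (5% in phosphate buffer) and read by microscope. MEC is the lowest concentration preventing typical pseudomycelium formation.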

Candida albicans [4] = assay: In vitro antifungal activity against Candida albicans; conditions: Candida albicans; read-out: MIC; outline: as §1
Aspergillus fumigatus = assay: In vitro antifungal activity against Aspergillus fumigatus; outline: as §1
[5] = Trichophyton benhamiae, read-out: MIC
[6] = Aspergillus fumigatus, read-out: MIC

SMILES	ED50 (Mus musculus [1]) [mg/kg]	No. of survivors (Mus musculus [2])	No. total (Cavia porcellus)	MIC (Trichophyton benhamiae; [5]) [µg/mL]	minimal effective concentration (Candida albicans [3]) [µg/mL]	MIC (Candida albicans [4]) [µg/mL]	MIC (Aspergillus fumigatus; [6]) [µg/mL]	MIC (Trichophyton benhamiae) [µg/mL]	MEC (Candida albicans [3]) [µg/mL]	MIC (Aspergillus fumigatus) [µg/mL]
CC(=O)N1CCN(c2ccc(OCC3COC(Cn4ccnc4)(c4ccc(Cl)cc4Cl)O3)cc2)CC1 (stereo not given) [KETOCONAZOLE]	32.3	–	–	–	–	–	–	–	–	–
CC(C)C(=O)C(O)(Cn1cncn1)c1ccc(Cl)cc1Cl (stereo not given)	22.6	8	7	0.1 (≈ 0.305 µM)	0.04	100 (≈ 305 µM)	100 (≈ 305 µM)	–	–	–
OC(c1ccc(F)cc1)C(O)(Cn1cncn1)c1ccc(Cl)cc1Cl (stereo in doubt; 92)	25.6	8	11	–	–	50 (≈ 131 µM)	–	0.1 (≈ 0.262 µM)	0.08	25 (≈ 65.4 µM)
O=C(c1ccccc1)C(O)(Cn1cncn1)c1ccc(Cl)cc1Cl (stereo not given)	–	7	–	0.1 (≈ 0.276 µM)	1.25	> 100	> 100	–	–	–
O=S1O[C@H](c2ccc(F)cc2)[C@@](Cn2cncn2)(c2ccc(Cl)cc2Cl)O1 (stereo not given in full)	–	4	–	0.1 (≈ 0.233 µM)	0.04	> 100	50 (≈ 117 µM)	–	–	–
O=C(c1ccc(Cl)cc1Cl)C(O)(Cn1cncn1)c1ccc(F)cc1 (stereo not given)	20.2	8	–	0.1 (≈ 0.263 µM)	0.31	100 (≈ 263 µM)	> 100	–	–	–
O=C1O[C@H](c2ccc(Cl)cc2Cl)[C@@](Cn2cncn2)(c2ccc(Cl)cc2)O1	–	8	–	0.1 (≈ 0.235 µM)	0.63	50 (≈ 118 µM)	> 100	–	–	–
O=C(c1ccccc1Cl)C(O)(Cn1cncn1)c1ccc(Cl)cc1Cl (stereo not given)	–	8	–	0.1 (≈ 0.252 µM)	0.04	> 100	> 100	–	–	–
O=C1O[C@H](c2ccc(Cl)cc2Cl)[C@@](Cn2cncn2)(c2ccc(Cl)cc2Cl)O1	–	0	–	0.1 (≈ 0.218 µM)	0.16	> 100	> 100	–	–	–
O=C(c1ccc(Cl)cc1)C(O)(Cn1cncn1)C1CCCCC1 (stereo not given)	–	0	–	0.8 (≈ 2.4 µM)	0.08	> 100	50 (≈ 150 µM)	–	–	–
CCC(=O)C(O)(Cn1cncn1)c1ccc(Cl)cc1Cl (stereo not given)	–	2	–	0.1 (≈ 0.318 µM)	0.04	100 (≈ 318 µM)	100 (≈ 318 µM)	–	–	–
O=S1O[C@H](c2ccc(Cl)cc2Cl)[C@](Cn2cncn2)(c2ccc(Cl)cc2)O1 (stereo not given in full)	–	7	–	0.1 (≈ 0.225 µM)	0.02	100 (≈ 225 µM)	> 100	–	–	–
CC(C)[C@H]1OCO[C@]1(Cn1cncn1)c1ccc(Cl)cc1	–	7	–	0.2 (≈ 0.65 µM)	0.04	> 100	100 (≈ 325 µM)	–	–	–
O=C(c1ccc(Cl)cc1Cl)C(O)(Cn1cncn1)c1ccc(Cl)cc1Cl (stereo not given)	32.3	7	27	0.1 (≈ 0.232 µM)	0.16	50 (≈ 116 µM)	> 100	–	–	–
CC(C)C(=O)C(O)(Cn1ccnc1)c1ccc(Cl)cc1 (stereo not given)	–	2	–	0.2 (≈ 0.683 µM)	0.08	> 100	25 (≈ 85.4 µM)	–	–	–
Cc1ccc(C(=O)C(O)(Cn2cncn2)c2ccccc2Cl)cc1 (stereo not given)	–	1	–	0.8 (≈ 2.34 µM)	2.5	> 100	> 100	–	–	–
CC(C)C(=O)C(O)(Cn1cncn1)c1ccc(Cl)cc1 (stereo in doubt; 39)	14.7	–	–	–	–	–	–	0.1 (≈ 0.34 µM)	–	–
OC(c1ccccc1Cl)C(O)(Cn1cncn1)c1ccc(F)cc1 (stereo not given)	–	0	–	0.8 (≈ 2.3 µM)	10	> 100	> 100	–	–	–
O=C(c1ccc(Cl)cc1)C(O)(Cn1cncn1)c1ccc(Cl)cc1Cl (stereo not given)	–	7	–	0.1 (≈ 0.252 µM)	1.25	> 100	> 100	–	–	–
O=C1O[C@H](c2ccc(F)cc2)[C@@](Cn2cncn2)(c2ccc(Cl)cc2Cl)O1	–	7	–	0.1 (≈ 0.245 µM)	0.63	50 (≈ 122 µM)	> 100	–	–	–
CCCC(O)(c1ccc(F)cc1)C(O)(Cn1cncn1)c1ccc(Cl)cc1 (stereo not given)	–	7	–	0.2 (≈ 0.513 µM)	0.31	> 100	> 100	–	–	–
O=C(c1ccccc1Cl)C(O)(Cn1cncn1)c1ccccc1Cl (stereo not given)	–	2	–	0.1 (≈ 0.276 µM)	0.08	50 (≈ 138 µM)	50 (≈ 138 µM)	–	–	–
Clc1ccc([C@@]2(Cn3cncn3)OCO[C@@H]2c2ccc(Cl)cc2Cl)cc1	–	0	–	0.1 (≈ 0.243 µM)	0.31	> 100	> 100	–	–	–
